Most compounds without a hit are left out; they make up all but 12% or so of the library.
ABCB1 block: blocks JC-1 efflux by human ABCB1 transporter | CCRF-Adr cells, flow cytometry | inhibition, % at 6.6 µM | 190,000 tested, 0.067% active; in the data active means inhibition above about 40%;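 further: higher value means more JC-1 retained so stronger ABCB1 efflux block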
RAM network inh: inhibitors of the yeast RAM network; inhibition, % at 50 µM; 190,000 tested, 1.8% active; AID 868; S. cerevisiae dse1pr::URA3 reporter, 5-FOA growth OD615, 2 d; analog-sensitive cbk1-as2 kinase mutant strain;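 active means inhibition above a set limit, 3 SD over mean compound inhibition, cut at about 8.4% in these data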;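 further: inhibition rescues growth on 5-FOA so higher OD means more RAM inhibition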
ABCG2 block: inhibitors of human ABCG2 transporter, ABCB1 counter-screen | Q9UNQ0 | IgMXP3 cells, JC-1 efflux, flow cytometry | inhibition, % at 6.6 µM | 190,000 tested, 0.1% active | AID 1325;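 active means inhibition above 80%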
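material = IgMXP3 (ABCG2) plus far-red-tagged CCRF-Adr (ABCB1) cells | amount = 3 million cells/mL, equal mix of both lines | also added = JC-1 transporter substrate | dosing = one concentration, 6.6 µM final | schedule = 10 min at 25 °C | measured by = flow cytometric JC-1 green MFI at 530 nm | read-out basis = percent efflux inhibition, scaled nicardipine 100% to DMSO 0%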
WT yeast gro inh: growth inhibition of WT yeast, mitochondrial fusion screen. 190,000 tested, 2.1% active. AID 1362. inhibition, % at 10 µM. mitochondrial fusion phenotypic screen, WT strain; in the data active means inhibition above about 58%; tested in S. cerevisiae
Lmaj promast: Leishmania major promastigote growth inhibition; inhibition, % at 10 µM; AID 1063; Leishmania major promastigotes, resazurin fluorescence viability; 200,000 tested, 9% active; in the data active means inhibition above about 50%;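 further: promastigotes grown with compound for 44 hours at 28 °C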
Numbers stand for hits; - = inactive.

SMILES	ABCB1 block	RAM network inh	ABCG2 block	WT yeast gro inh	Lmaj promast
COc1cc(C)ccc1OCCOCCOc1ccc([N+](=O)[O-])cc1	-	-	-	-	-
CN(C)/C=C/C1=CC(=O)CC(C)(C)C1	-	-	-	-	-
COc1ccc2[nH]c(C)c(CCN(Cc3cccs3)C(=S)Nc3ccccc3)c2c1	-	-	-	-	-
CC1CC(N(C(=O)C2CC2)c2ccccc2)c2ccccc2N1C(=O)C1CC1 (stereo not given)	-	-	-	-	-
CC1=NN(c2ccc(C)c(C)c2)C(=O)/C1=C\C=C\c1ccc([N+](=O)[O-])o1	-	-	-	-	98
Cc1ccc(OCC(=O)c2c[nH]c3ccccc23)c([N+](=O)[O-])n1	-	-	-	-	-
O=C(Nc1ccc([N+](=O)[O-])cc1Br)c1cccnc1	-	-	-	-	54
COc1ccc(-n2nc([N+](=O)[O-])c(=NCc3ccco3)n2O)cc1	-	-	-	-	-
Cn1c(=NC(=O)COc2ccccc2)sc2ccccc21	-	-	-	-	-
NC(=O)c1ccccc1N/C=C/C(=O)c1ccc(Cl)cc1Cl	-	-	-	-	85.9
Cn1c(=O)c(C(=O)CN2CCN(S(=O)(=O)c3ccccc3)CC2)c(N)n(Cc2ccccc2)c1=O	-	-	-	-	71
C(=C\c1ccccc1)/CSc1nnc(-c2cnccn2)n1Cc1ccco1	-	-	-	-	99.6
COCCCn1c(SCC(=O)NC(C)(C)C)nnc1-c1ccccc1	-	-	-	66.0	-
COc1cc(/C=N\n2nnnc2N)ccc1OCc1ccc(F)cc1	-	-	-	-	-
CO/N=C/c1ccc(OC)c(Oc2nc(OC)cc(OC)n2)c1	-	-	-	-	-
O=C(N/N=C1\CCCc2ccccc21)c1ccc([N+](=O)[O-])cc1	-	-	-	-	69.4
CCOc1cc(C(=O)N2CCN(C/C=C/c3ccccc3)CC2)cc(OCC)c1OCC	-	-	-	-	65.9
C(=N\Nc1nc2ccccc2[nH]1)/c1c[nH]c2ccccc12	-	-	-	-	99
O=C(CNC(=O)c1cccc(Br)c1)N/N=C/c1ccc[nH]1	-	-	-	-	-
CCOC(=O)C1(Cc2cccc(OC)c2)CCN(Cc2cccc(O)c2)CC1	-	-	-	-	-
O=C(c1ccc([N+](=O)[O-])cc1)n1nc(-c2ccccc2)nc1NCc1ccccc1	-	-	-	-	-
Cc1ccc(-n2c(C)cc(C(=O)CSc3n[nH]c(N)n3)c2C)cc1	-	-	-	-	95
Cc1cccc(NC(=S)NCC(C)CSc2ccc(Cl)cc2)c1 (stereo not given)	-	8.9	-	82	86
CNC(=S)N(CCc1c(C)[nH]c2ccc(C)cc12)Cc1cccs1	-	-	-	65	-
COc1cc(Cl)ccc1NC(=S)N(CCCN1CCOCC1)Cc1cn(C)c2ccccc12	-	-	-	-	89
SMILES	ABCB1 block	RAM network inh	ABCG2 block	WT yeast gro inh	Lmaj promast
COc1cc(NC(=S)N2CCN(c3ccccn3)CC2)cc(OC)c1	-	-	-	-	-
CC1CCc2[nH]c3ccc(C(=O)NCCCOC(C)C)cc3c2C1 (stereo not given)	-	-	-	-	-
O=C(O)CC1S/C(=N\N=C2CCCCCCC2)N(c2ccccc2)C1=O (stereo not given)	-	-	-	-	-
O=C(CCCc1c[nH]c2ccccc12)Nc1ccc2ccccc2c1	-	-	-	-	51.8
COC(=O)CNC(=O)C12CC3CC(C1)CC(c1ccc(C)cc1)(C3)C2	-	-	-	-	-
CC1CCCN(CCCOc2ccc([N+](=O)[O-])cc2)C1 (stereo not given)	-	-	-	-	89
CC(C)(C)n1nnnc1C(c1ccc(F)cc1)N(Cc1ccc(F)cc1)Cc1ccco1 (stereo not given)	-	-	-	58.6	-
C=CCN1C(=O)C(CC(=O)Nc2ccc(OC)cc2)SC1=Nc1ccc(S(N)(=O)=O)cc1 (stereo not given)	-	-	-	-	-
CC(C)NC(=O)CC1C(=O)N(Cc2ccccc2)C(C)c2nc3ccccc3n21 (stereo not given)	-	-	-	-	-
COc1ccc(CNC(=O)CCCn2c(SCC#N)nc3cc4c(cc3c2=O)OCO4)cc1	-	-	-	-	-
O=C(c1n[nH]c2ccccc12)N1CCN(S(=O)(=O)c2ccc3ccccc3c2)CC1	-	-	-	77	55
CSc1nc2ccc(NS(=O)(=O)c3c(Cl)cccc3Cl)cc2s1	-	-	-	67.1	-
O=C(CSc1nnc(NC(=O)c2ccc3c(c2)OCO3)s1)NCc1ccco1	-	-	-	-	-
N=C1/C(=C\c2ccc(-c3cc(Cl)cc(Cl)c3)o2)C(=O)N=C2SC=C(c3ccccc3)N12	-	-	-	-	-
O=C(Nc1ccc(Cl)c([N+](=O)[O-])c1)c1cnccn1	-	-	-	-	82.7
CC(C)CC(=O)Nc1cccc(C(=O)Nc2ccccc2C(=O)O)c1	-	-	-	-	-
O=S(=O)(/C=C/c1ccccc1)N1CCN(c2nc(-c3cccnc3)nc3ccccc23)CC1	-	-	-	-	52.5
CC(=O)COc1cc(C)cc2oc(=O)c(C)c(C)c12	-	-	-	66.4	-
O=C(NCc1cccnc1)/C(=C\c1ccc(-c2ccc(Cl)c(Cl)c2)o1)S(=O)(=O)c1ccccc1	-	-	-	-	100.3
Cn1c(N)c(C(=O)COC(=O)CCCOc2ccc(Cl)cc2Cl)c(=O)n(C)c1=O	-	-	-	-	-
CCN(CC)S(=O)(=O)c1cccc(C(=O)/C=C2/N(C)c3ccccc3C2(C)C)c1	-	-	-	-	-
O=C(c1c(F)c(F)c(F)c(F)c1F)N1CCN(c2cccc(C(F)(F)F)c2)CC1	-	-	-	-	-
O=C(CNC(=O)c1ccccc1Br)N/N=C/c1ccccc1O	-	-	-	-	-
CCCCCCCCCC[n+]1cccc2c3ccccc3ccc21	-	-	-	-	100
O=C(NC1CCCc2ccccc21)C12CC3CC(CC(O)(C3)C1)C2 (stereo not given)	-	-	-	-	-
SMILES	ABCB1 block	RAM network inh	ABCG2 block	WT yeast gro inh	Lmaj promast
Cn1c(/N=C/c2c[nH]c3ccccc23)nc2ccccc21	-	-	-	-	-
COc1ccc(N=C2SC(CC(=O)Nc3cccc(Cl)c3)C(=O)N2Cc2ccco2)cc1 (stereo not given)	-	-	-	-	98.4
O=C1CSC(=NC2CCCCC2)N1	-	-	-	84.2	-
COc1cc(NC(=O)NCCN2CCN(c3ccc(Cl)cc3)CC2)ccc1C	-	-	-	-	-
O=[N+]([O-])c1ccccc1Nc1c2ccccc2nc2ccccc12	-	-	-	-	-
CC(=O)n1nc(-c2ccccc2)nc1NCc1ccc(F)cc1	-	-	-	-	-
CCN1CCN(C(=O)c2oc(=O)c3ccccc3c2-c2ccc(C)cc2)CC1	-	-	-	-	-
c1ccc(Oc2cccc(CN3CCCCC3)c2)cc1	-	-	-	-	100
COC(=O)CP(=O)(c1ccccc1)c1ccccc1	-	-	-	69	-
Cc1ccc(NC(=O)C2CCCO2)cc1[N+](=O)[O-] (stereo not given)	-	-	-	-	-
COc1cc(/C=C(\C#N)c2ccccn2)ccc1OCc1ccccc1Cl	-	9.7	-	-	-
COc1ccc(Cn2c(-c3ccc(C)cc3)nc3c(c(=O)c4ccccc4n3C)c2=O)cc1	-	9.9	-	-	87.6
CCCCn1c(CNC(=O)C23CC4CC(CC(C4)C2)C3)nnc1SC(C)CC (stereo not given)	-	-	-	-	-
O=C1COc2ccc(C(=O)CSc3nnc(Cc4cccs4)n3-c3ccc(Cl)cc3)cc2N1	-	-	-	-	-

Compound activity as filed in PubChem BioAssay.
